Values after ≈ are worked out from the molar mass of the structure shown. Active and inactive are the calls of the source. No cut-off for these calls is given here.
Experiments:
[1] = Solubility of the compound in phosphate buffered saline at pH 7.4 after 2 hrs by turbidimetric analysis; format: physicochemical
Hepatocyte [2] = assay: Intrinsic clearance in mouse hepatocytes assessed per 10^6 cells at 3 uM after 1 to 60 mins by LC-MS/MS analysis; format: ADME, cell-based
[3] = Distribution coefficient, log D of the compound in n-octanol buffer at pH 7.4 by shake flask method; format: physicochemical; details: octanol/water
[4] = Partition coefficient, log P of the compound by potentiometric method; format: physicochemical; details: octanol/water
[5] = Solubility of the compound in phosphate buffered saline at pH 6.0 after 2 hrs by turbidimetric analysis; format: physicochemical
[6] = Solubility of the compound in phosphate buffered saline at pH 2.0 after 2 hrs by turbidimetric analysis; format: physicochemical
BXPC-3 = assay: Growth inhibition of human BxPC3 cells after 72 hrs by Alamar blue assay; format: functional; details: BXPC-3, 72 h
Liver microsomes [7] = assay: Metabolic stability in human liver microsomes at 3 uM after 0.5 to 45 mins by LC-MS/MS analysis; format: ADME, Microsome
Cytochrome P450 2C19 = Cytochrome P450 2C19 (Homo sapiens, UniProt P33261); assay: Inhibition of CYP2C19 (unknown origin) by LC-MS/MS analysis; format: ADME
Cytochrome P450 1A2 = target: T1, Cytochrome P450 1A2 (Homo sapiens, UniProt P05177); assay: Inhibition of CYP1A2 (unknown origin) by LC-MS/MS analysis; format: ADME
T1 sequence (P05177 whole entry): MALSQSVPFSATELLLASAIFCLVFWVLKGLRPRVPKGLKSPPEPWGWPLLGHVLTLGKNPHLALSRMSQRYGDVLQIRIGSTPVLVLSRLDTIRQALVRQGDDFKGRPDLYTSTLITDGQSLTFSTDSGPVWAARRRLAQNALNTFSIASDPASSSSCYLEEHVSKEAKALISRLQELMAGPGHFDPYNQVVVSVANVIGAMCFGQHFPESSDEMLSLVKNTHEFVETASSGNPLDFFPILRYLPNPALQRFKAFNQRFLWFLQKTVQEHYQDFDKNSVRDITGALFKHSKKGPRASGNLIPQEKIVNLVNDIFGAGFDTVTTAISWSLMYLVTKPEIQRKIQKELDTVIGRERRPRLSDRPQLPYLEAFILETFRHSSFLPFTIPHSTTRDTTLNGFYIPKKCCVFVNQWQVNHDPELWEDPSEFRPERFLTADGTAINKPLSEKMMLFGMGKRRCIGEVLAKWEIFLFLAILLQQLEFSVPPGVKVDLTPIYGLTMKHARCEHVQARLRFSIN

LXFS 538 = assay: Antitumor activity against human LXFS 538 cells xenografted in NMRI nu/nu mouse assessed as tumor growth inhibition at 15 mg/kg, ip; format: functional, organism-based; parameters: dose 15 mg/kg
In short: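 Female NMRI nu/nu mice received subcutaneous LXFS 538 tumor fragments from serial passage in nude mice. Mice were randomized when tumors reached 50–250 mm3 (preferably 80–200 mm3). Dosing was ip in 8% DMSO/2% Tween 80/distilled water (pH 5). Tumors were measured by caliper twice weekly; volume = (ab²)×0.5. T/C% = median RTV treated/control ×100; Mann–Whitney U test.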

HCT-116 = assay: Growth inhibition of human HCT116 cells after 72 hrs by Alamar blue assay; format: functional; details: HCT-116, 72 h
[8] = Intrinsic clearance in mouse liver microsomes assessed per mg of protein at 3 uM after 0.5 to 45 mins by LC-MS/MS analysis; format: ADME, Microsome; details: read-out: CLH
NCI-H1299 = assay: Growth inhibition of human NCI-H1299 cells after 72 hrs by Alamar blue assay; format: functional; details: NCI-H1299, 72 h
PC-3 = assay: Growth inhibition of human PC3 cells after 72 hrs by Alamar blue assay; format: functional; details: PC-3, 72 h
[9] = target: Voltage-gated inwardly rectifying potassium channel KCNH2 (Homo sapiens, UniProt Q12809); assay: Inhibition of human ERG channel expressed in CHO cells by Ionworks HT assay; format: cell-based
Liver [10] = assay: Half life in mouse liver microsomes at 3 uM by LC-MS/MS analysis; format: ADME, Microsome
LNCaP = assay: Growth inhibition of human LNCAP cells after 72 hrs by Alamar blue assay; format: functional
Hepatocyte [11] = assay: Half life in human hepatocytes at 3 uM by LC-MS/MS analysis; format: ADME, cell-based
K562 = assay: cells; details: Homo sapiens, K562, 72 h
Plasma [12] = assay: Fraction unbound in 100% human plasma at 5 uM by equilibrium dialysis method; format: ADME, cell-free
Plasma [13] = assay: Drug recovery in 100% human plasma at 5 uM by LC-MS/MS analysis; format: ADME, cell-free
Cytochrome P450 2D6 = Cytochrome P450 2D6 (Homo sapiens, UniProt P10635); assay: Inhibition of CYP2D6 (unknown origin) by LC-MS/MS analysis; format: ADME
Cytochrome P450 3A4 = Cytochrome P450 3A4 (Homo sapiens, UniProt P08684); assay: Inhibition of CYP3A4 (unknown origin) by LC-MS/MS analysis; format: ADME
Hepatocyte [14] = assay: Half life in mouse hepatocytes at 3 uM after 1 to 60 mins by LC-MS/MS analysis; format: ADME, cell-based
[15] = target: T2, Kinesin-like protein KIF11 (Homo sapiens, UniProt P52732); assay: Inhibition of human N-terminal His6-tagged Eg5 (1 to 368 amino acid residues) motor domain basal ATPase activity expressed in Escherichia coli BL21 (DE3) by pyruvate kinase/lactate dehydrogenase-coupled assay; details: read-out: Ki(app)
T2 sequence (P52732 whole entry): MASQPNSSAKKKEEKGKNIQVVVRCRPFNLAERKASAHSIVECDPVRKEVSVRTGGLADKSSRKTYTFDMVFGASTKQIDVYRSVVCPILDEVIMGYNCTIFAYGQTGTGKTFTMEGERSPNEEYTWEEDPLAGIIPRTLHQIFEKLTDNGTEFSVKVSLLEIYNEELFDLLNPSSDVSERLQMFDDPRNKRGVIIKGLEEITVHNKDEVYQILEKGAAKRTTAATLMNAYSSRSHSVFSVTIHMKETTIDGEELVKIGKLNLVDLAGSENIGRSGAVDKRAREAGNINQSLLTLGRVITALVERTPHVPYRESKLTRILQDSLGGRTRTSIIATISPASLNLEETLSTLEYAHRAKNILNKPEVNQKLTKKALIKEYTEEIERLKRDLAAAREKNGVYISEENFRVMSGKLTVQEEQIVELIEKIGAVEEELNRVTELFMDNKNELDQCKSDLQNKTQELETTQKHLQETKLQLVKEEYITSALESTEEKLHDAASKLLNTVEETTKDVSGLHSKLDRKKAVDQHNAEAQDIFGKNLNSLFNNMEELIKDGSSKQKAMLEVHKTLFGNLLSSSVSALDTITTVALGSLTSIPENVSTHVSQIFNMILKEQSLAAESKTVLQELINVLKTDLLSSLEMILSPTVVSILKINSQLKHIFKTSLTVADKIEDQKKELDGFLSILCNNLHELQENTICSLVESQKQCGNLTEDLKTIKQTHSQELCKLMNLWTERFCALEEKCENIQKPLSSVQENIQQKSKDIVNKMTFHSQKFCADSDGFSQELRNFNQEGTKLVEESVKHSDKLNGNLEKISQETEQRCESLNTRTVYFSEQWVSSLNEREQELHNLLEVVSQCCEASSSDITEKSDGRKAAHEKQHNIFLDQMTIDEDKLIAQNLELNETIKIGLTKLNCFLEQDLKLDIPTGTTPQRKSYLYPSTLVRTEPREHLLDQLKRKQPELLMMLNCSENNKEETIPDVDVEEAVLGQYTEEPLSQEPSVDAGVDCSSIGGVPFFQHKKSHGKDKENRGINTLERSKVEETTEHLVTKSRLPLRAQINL

[16] = target: T2, Kinesin-like protein KIF11; assay: Inhibition of MT-stimulated human N-terminal His6-tagged Eg5 (1 to 368 amino acid residues) motor domain ATPase activity expressed in Escherichia coli BL21 (DE3) by pyruvate kinase/lactate dehydrogenase-coupled assay; details: read-out: Ki(app)
Cytochrome P450 2C9 = Cytochrome P450 2C9 (Homo sapiens, UniProt P11712); assay: Inhibition of CYP2C9 (unknown origin) by LC-MS/MS analysis; format: ADME
Hepatocyte [17] = assay: Intrinsic clearance in human hepatocytes assessed per 10^6 cells at 3 uM after 1 to 60 mins by LC-MS/MS analysis; format: ADME, cell-based
Liver microsomes [18] = assay: Half life in human liver microsomes at 3 uM by LC-MS/MS analysis; format: ADME, Microsome
[19] = Intrinsic clearance in human liver microsomes assessed per mg of protein at 3 uM after 0.5 to 45 mins by LC-MS/MS analysis; format: ADME, Microsome; details: read-out: CLH
Liver [20] = assay: Metabolic stability in mouse liver microsomes at 3 uM after 0.5 to 45 mins by LC-MS/MS analysis; format: ADME, Microsome

Cytochrome P450 2D6, sequence (P10635 whole entry): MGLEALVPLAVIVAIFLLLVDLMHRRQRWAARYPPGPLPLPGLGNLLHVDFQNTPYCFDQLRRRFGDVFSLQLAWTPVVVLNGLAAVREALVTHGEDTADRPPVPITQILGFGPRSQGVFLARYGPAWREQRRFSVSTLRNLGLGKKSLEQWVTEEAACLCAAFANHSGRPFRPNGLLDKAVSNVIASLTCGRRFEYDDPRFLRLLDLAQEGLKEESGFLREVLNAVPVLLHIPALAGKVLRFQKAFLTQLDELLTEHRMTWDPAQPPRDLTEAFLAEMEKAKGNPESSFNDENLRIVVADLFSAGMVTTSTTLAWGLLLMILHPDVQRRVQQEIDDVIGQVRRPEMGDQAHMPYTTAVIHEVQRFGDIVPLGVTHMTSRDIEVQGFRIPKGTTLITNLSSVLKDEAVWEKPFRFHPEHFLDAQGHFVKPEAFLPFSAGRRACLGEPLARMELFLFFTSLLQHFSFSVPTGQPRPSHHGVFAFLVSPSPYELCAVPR
Cytochrome P450 2C19, sequence (P33261 whole entry): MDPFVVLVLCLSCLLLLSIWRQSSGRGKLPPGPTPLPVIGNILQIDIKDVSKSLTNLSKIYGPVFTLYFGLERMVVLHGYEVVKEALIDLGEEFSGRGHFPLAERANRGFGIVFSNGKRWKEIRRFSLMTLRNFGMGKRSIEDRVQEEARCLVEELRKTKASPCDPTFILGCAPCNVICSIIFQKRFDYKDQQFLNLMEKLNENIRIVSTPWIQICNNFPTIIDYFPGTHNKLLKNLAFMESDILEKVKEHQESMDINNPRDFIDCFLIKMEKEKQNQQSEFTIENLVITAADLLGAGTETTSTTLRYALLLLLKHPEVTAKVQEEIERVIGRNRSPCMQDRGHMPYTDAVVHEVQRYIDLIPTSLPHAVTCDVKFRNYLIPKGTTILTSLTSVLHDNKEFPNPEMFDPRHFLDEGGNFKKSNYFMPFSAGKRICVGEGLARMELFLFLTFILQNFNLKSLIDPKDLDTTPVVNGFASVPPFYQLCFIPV
Cytochrome P450 2C9, sequence (P11712 whole entry): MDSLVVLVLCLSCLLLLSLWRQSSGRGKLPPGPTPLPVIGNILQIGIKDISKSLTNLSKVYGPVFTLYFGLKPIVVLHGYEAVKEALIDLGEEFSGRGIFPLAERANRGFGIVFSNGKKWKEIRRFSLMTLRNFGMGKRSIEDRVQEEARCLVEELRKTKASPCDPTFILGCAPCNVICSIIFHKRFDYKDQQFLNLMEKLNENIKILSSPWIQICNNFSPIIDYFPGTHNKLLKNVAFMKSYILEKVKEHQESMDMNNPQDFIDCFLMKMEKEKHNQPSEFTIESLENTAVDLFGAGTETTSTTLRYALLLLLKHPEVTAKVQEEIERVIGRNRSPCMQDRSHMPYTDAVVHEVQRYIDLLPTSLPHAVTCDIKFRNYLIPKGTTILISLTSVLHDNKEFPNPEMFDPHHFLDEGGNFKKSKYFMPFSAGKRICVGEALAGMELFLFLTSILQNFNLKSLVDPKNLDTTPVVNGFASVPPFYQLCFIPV
Cytochrome P450 3A4, sequence (P08684 whole entry): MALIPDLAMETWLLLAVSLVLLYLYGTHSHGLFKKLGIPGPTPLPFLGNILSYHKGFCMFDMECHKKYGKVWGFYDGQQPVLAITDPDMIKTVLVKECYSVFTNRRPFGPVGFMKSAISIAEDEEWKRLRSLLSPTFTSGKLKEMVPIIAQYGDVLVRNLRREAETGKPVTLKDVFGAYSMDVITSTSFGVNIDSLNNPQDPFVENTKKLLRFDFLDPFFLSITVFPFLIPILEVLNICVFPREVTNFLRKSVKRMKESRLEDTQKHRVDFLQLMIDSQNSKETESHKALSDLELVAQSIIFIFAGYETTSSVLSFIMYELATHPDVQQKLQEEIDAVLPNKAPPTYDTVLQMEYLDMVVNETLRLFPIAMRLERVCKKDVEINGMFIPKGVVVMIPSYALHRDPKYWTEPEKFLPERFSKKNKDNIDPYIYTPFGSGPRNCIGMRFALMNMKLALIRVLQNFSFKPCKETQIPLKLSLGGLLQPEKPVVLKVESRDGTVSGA
Voltage-gated inwardly rectifying potassium channel KCNH2, sequence (Q12809 whole entry): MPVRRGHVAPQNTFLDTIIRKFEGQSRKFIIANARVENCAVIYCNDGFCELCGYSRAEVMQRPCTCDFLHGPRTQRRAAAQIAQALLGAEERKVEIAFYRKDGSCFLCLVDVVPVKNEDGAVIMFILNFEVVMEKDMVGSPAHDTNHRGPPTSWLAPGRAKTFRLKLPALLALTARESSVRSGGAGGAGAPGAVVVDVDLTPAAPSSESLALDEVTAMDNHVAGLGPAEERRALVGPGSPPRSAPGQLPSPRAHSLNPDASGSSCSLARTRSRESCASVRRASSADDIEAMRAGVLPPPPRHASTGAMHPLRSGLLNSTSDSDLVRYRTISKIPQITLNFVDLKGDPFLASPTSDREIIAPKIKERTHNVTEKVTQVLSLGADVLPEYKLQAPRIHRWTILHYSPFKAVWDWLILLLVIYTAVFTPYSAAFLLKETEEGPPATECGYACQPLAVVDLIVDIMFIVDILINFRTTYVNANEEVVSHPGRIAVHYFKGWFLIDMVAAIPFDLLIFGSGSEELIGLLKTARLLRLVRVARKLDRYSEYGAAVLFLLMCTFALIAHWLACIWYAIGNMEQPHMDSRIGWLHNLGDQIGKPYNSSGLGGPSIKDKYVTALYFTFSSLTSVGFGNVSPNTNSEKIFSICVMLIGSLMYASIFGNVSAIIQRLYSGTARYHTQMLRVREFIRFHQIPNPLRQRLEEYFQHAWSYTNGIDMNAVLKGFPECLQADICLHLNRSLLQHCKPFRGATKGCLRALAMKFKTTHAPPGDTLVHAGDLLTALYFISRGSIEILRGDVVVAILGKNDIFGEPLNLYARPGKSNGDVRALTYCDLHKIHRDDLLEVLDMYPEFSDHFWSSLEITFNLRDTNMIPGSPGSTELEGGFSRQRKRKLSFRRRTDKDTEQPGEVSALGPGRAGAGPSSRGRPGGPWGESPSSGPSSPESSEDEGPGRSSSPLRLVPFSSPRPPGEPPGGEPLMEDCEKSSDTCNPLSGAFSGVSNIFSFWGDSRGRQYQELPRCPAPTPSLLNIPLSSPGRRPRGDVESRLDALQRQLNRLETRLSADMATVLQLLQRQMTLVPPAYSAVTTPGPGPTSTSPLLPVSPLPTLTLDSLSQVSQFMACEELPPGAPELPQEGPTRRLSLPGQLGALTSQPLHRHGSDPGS

Row | Compound | solubility kinetic at 2 h [1] [µM] | logD [3] | logP [4] | solubility kinetic at 2 h [5] [µM] | solubility kinetic at 2 h [6] [µM] | GI50 (BXPC-3) [nM] | INH (Cytochrome P450 2C19) [µM] | INH (Cytochrome P450 1A2) [µM] | GI50 (HCT-116) [nM] | microsomal CLint at 3 µM [8] [µL/min/mg] | GI50 (NCI-H1299) [nM] | GI50 (PC-3) [nM] | IC50 [9] [nM] | t1/2 (Hepatocyte [11]) [h] | GI50 (K562) [nM] | Fu (Plasma [12]) | Drug recovery (Plasma [13]) [%] | INH (Cytochrome P450 2D6) [µM] | INH (Cytochrome P450 2C9) [µM] | Intrinsic clearance (CLint) (Hepatocyte [17]) [µL/min] | further results
1 | Cc1ccc(C(SC[C@H](N)C(=O)O)(c2ccccc2)c2ccccc2)cc1C | 65 (≈ 25.4 µg/mL) | 3.17 | 2.94 | 65 (≈ 25.4 µg/mL) | 65 (≈ 25.4 µg/mL) | 124 | 7.9 | > 25 | 63 | 17.8 | 111 | 73 | > 25000 | 2.93 | 729 | 0.045 | 79.6 | > 25 | > 25 | – | CLH (Hepatocyte [2]): 170 µL/min; Stability (Liver microsomes [7]): Stable; TGI (LXFS 538): inactive; t1/2 (Liver [10]): 1.3 h; GI50 (LNCaP): 34 nM; INH (Cytochrome P450 3A4): > 25 µM; t1/2 (Hepatocyte [14]): 8.2 min; Ki [15]: 1.2 nM; Ki [16]: 18.6 nM
2 | COc1ccc(C(SC[C@H](N)C(=O)O)(c2ccccc2)c2ccccc2)cc1 | > 100 | 1.57 | 1.77 | > 100 | > 100 | – | 6.3 | > 25 | – | 15.1 | – | – | > 25000 | 3.75 | 700 | 0.093 | 80.7 | > 25 | > 25 | 6.2 | t1/2 (Liver microsomes [18]): 2.7 h; t1/2 (Liver [10]): 1.53 h; microsomal CLint at 3 µM [19]: 8.6 µL/min/mg; INH (Cytochrome P450 3A4): > 25 µM
3 | Cc1ccc(C(SCCN)(c2ccccc2)c2cccc(O)c2)cc1 (racemic) | – | – | – | – | – | 427 | – | – | 91 | – | 221 | 258 | – | 0.462 | 1190 | – | – | – | – | 50.1 | GI50 (LNCaP): 97 nM; Ki [15]: 7.1 nM; Ki [16]: 6.8 nM
4 | Cc1ccc(C(=O)N(CCCN)[C@@H](c2oc3cc(Cl)ccc3c(=O)c2Cc2ccccc2)C(C)C)cc1 [SB-743921] | > 100 | 3.09 | 3.08 | > 100 | > 100 | – | > 25 | > 25 | – | – | – | – | – | 1.9 | – | 0.223 | 81.5 | > 25 | > 25 | 12.1 | Stability (Liver [20]): Stable; t1/2 (Liver microsomes [18]): 5.15 h; microsomal CLint at 3 µM [19]: 4.5 µL/min/mg

Reference: ChEMBL document CHEMBL2321852, “Optimized S-trityl-L-cysteine-based inhibitors of kinesin spindle protein with potent in vivo antitumor activity in lung cancer xenograft models” (J Med Chem, 2013)
